Test results taken from ChEMBL document CHEMBL1130028, “A comparison of structure-activity relationships between spermidine and spermine analogue antineoplastics” (J Med Chem, 1997).

Key:
L1210 [1] = assay: Percentage of spermine (after 48 hr exposure to 500 uM) in L1210 cells.; type: functional, Mus musculus
In short: (§1)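 Log-phase L1210 cells were treated for 48 h with analogue at two concentrations. Cells were washed twice in cold RPMI-1640 and extracted with 0.6 N HClO4. Putrescine, spermidine and spermine were quantified by HPLC of dansyl derivatives and given as percent of untreated controls. Runs were in triplicate with untreated controls.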

L1210 [2] = assay: Percentage of spermidine (after 48 hr exposure to 100 uM) in L1210 cells.
L1210 [3] = assay: Percentage of putrescine after 48 hr exposure to the compound (500 uM ) in L1210 cells; type: functional, Mus musculus; in short: as §1
L1210 [4] = assay: Growth inhibitory activity against L1210 cells (96h); type: functional, cell-based; details: Mus musculus, L1210, 96 h
In short: (§2)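 Murine L1210 leukemia cells were kept in log growth in RPMI-1640 with 10% fetal calf serum or NuSerum, HEPES-MOPS buffer and 1 mM aminoguanidine. IC50 is the concentration giving 50% of untreated control growth, as the mean of at least two experiments.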

[5] = Effect on ornithine decarboxylase (ODC) tested at 1 uM at 4 hour in L1210 cells; type: functional, Mus musculus
In short: (§3)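 L1210 cells were exposed to 1 μM analogue, for 4 h (ODC) or 6 h (AdoMetDC). Activity was measured as 14CO2 released from [14C]carboxyl-labelled L-ornithine (ODC) or S-adenosyl-L-methionine (AdoMetDC) and given as percent of untreated control. Each run included DEHSPM-treated positive controls. Values are the mean of at least three experiments.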

L1210 [6] = assay: Percentage of spermidine (after 48 hr exposure to 500 uM) in L1210 cells.
[7] = Binding affinity values for polyamine transporter was determined
L1210 [8] = assay: Percentage of spermine (after 48 hr exposure to 100 uM) in L1210 cells.; type: functional, Mus musculus; in short: as §1
[9] = target: T1, S-adenosylmethionine decarboxylase proenzyme 1 (Mus musculus) (UniProt P0DMN7); assay: Effect on S-Adenosyl-methionine decarboxylase (AdoMetDC) tested at 1 uM at 6 hour in L1210 cells; type: functional, cell-based; in short: as §3
T1 sequence (whole entry): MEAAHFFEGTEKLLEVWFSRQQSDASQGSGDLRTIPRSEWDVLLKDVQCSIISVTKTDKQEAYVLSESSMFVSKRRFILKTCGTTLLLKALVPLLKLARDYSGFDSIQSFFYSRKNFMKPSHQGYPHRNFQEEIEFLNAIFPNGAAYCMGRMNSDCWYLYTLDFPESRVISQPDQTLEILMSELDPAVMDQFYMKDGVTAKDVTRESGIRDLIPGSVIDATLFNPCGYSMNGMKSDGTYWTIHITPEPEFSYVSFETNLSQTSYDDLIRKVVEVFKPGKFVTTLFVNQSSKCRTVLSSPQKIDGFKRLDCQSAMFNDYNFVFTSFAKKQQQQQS

L1210 [10] = assay: Percentage of putrescine (after 48 hr exposure to 100 uM) in L1210 cells.; type: functional, Mus musculus; in short: as §1
L1210 [11] = assay: Intracellular levels in L1210 cells following 500 uM exposure.; type: functional, Mus musculus
In short: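 L1210 cells were grown 48 h in medium containing 500 μM analogue. Cellular contents were analysed by HPLC of dansyl derivatives and given as pmol/10^6 cells, as parent drug and metabolites with the % of total drug in the cell.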

[12] = target: Spermidine/spermine N(1)-acetyltransferase (SAT) (Mus musculus) (UniProt Q6P8J2+P48026); assay: Effect on Spermidine/Spermine-Acetyltransferase (SSAT ) at 10 uM at 48 hour in L1210 cells; type: functional, cell-based
Chain of Spermidine/spermine N(1)-acetyltransferase (SAT) (Mus musculus) (P48026 whole entry, looked up): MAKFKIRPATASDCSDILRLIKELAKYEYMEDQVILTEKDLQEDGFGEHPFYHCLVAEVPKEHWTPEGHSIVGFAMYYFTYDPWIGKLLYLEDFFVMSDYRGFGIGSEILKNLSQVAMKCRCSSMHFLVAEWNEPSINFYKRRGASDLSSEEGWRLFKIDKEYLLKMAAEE
Chain of Spermidine/spermine N(1)-acetyltransferase (SAT) (Mus musculus) (Q6P8J2 whole entry, looked up): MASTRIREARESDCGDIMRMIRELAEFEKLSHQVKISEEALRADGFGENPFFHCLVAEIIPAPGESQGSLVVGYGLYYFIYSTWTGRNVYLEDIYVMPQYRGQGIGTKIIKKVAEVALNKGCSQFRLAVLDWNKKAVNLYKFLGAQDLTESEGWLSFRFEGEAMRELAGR
In short: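 L1210 cells were exposed to 10 μM triamine for 48 h. SSAT activity was taken as [14C]N1-acetylspermidine formed from spermidine and [14C]acetyl-CoA, given as percent of untreated control. DENSPM-treated cells served as positive control. Values are the mean of at least three experiments.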

L1210 [13] = assay: Growth inhibitory activity against L1210 cells (48h); type: functional, cell-based; details: Mus musculus, L1210, 48 h; in short: as §2
[14] = The chronic lethal dose administered as intraperitoneal injection in mice; type: ADME; details: mouse, in vivo, ip
In short: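 Female CD-1 mice, 10–12 weeks old. Analogue given as hydrochloride salt by ip injection three times daily for 6 days (18 doses). Appetite, weight and appearance monitored daily, and lethality scored 10 days after the final dose.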

| Structure (SMILES) | Polyamine (L1210 [1]) | Spermidine % (L1210 [2]) | Polyamine (L1210 [3]) | IC50 (L1210 [4]) | ODC [5] | Spermidine % (L1210 [6]) | Ki [7] | Polyamine (L1210 [8]) | AdoMetDC [9] | Polyamine (L1210 [10]) | Picoequivalents of amine/10e6 cells (L1210 [11]) | SSAT [12] | IC50 (L1210 [13]) | LD50 [14] |
| --- | --- | --- | --- | --- | --- | --- | --- | --- | --- | --- | --- | --- | --- | --- |
| CCNCCCNCCCCN | 53% | 25% | 0% | 4 µM | 10% | 14% | 8.6 µM | 80% | 58% | 0% | 16990 | 430% | > 100 µM |  |
| NCCCCNCCCN [SPERMIDINE] |  |  | 0% | > 100 µM | 16% |  | 2.2 µM |  | 43% | 0% |  | 160% | > 100 µM |  |
| CNCCCCNCCCCNC |  | 3% | 0% | 0.9 µM | 20% | 0% | 5.5 µM |  | 86% | 0% | 20340 | 510% | > 100 µM |  |
| CCNCCCCNCCCCCNCCCCNCC |  |  |  |  |  |  |  |  |  |  |  |  |  | 48 mg/kg/day |
| CCNCCCCCNCCCCNCCCCCNCC |  |  |  |  |  |  |  |  |  |  |  |  | 0.4 µM | 36 mg/kg/day |
| CCNCCCNCCCN |  |  |  | > 100 µM | 42% |  | 34 µM |  | 58% |  |  | 390% | > 100 µM |  |
| CCCNCCCNCCCNCCC |  | 76% | 68% | 60 µM | 100% | 71% | 125 µM | 96% | 99% | 70% | 15010 | 220% | > 100 µM |  |
| CCCNCCCCCNCCCCNCCC |  | 40% | 0% | 1.2 µM | 83% | 31% | 75 µM |  | 86% | 0% | 15150 | 80% | 100 µM |  |
| CCCNCCCCNCCCCN | 66% | 2% | 0% | 0.6 µM | 20% | 0% | 5 µM | 82% | 59% | 0% | 20550 | 570% | 100 µM |  |
| CCCNCCCNCCCCN | 72% | 25% | 0% | 28 µM | 18% | 15% | 3 µM | 90% | 56% | 0% | 18250 | 1200% | > 100 µM |  |
| NCCCCCNCCCCCN | 20% | 0% | 0% | 0.4 µM | 16% | 0% | 14 µM | 33% | 88% | 0% |  | 90% | 100 µM |  |
